Rows were chosen to be rich in hits. Some 3.1% of all compounds tested hit in one or more screens of this group.
OX1R antag-1: antagonists of human orexin 1 receptor (OX1R); inhibition, % at 6.6 µM; hit rate 1.8% among 330,000; OX1R-expressing cells, FRET antagonist read-out; Orexin/Hypocretin receptor type 1 (Homo sapiens), O43613; in the data active = inhibition mostly above about 38%, no sharp cut-off; inactive = mostly below about 40%;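 note: 0% = agonist challenge alone and 100% = reference antagonist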
GalR3 antag: GalR3 antagonists in HEK293 cells, primary screen, cell-based, fluorescence readout; Galanin receptor type 3 (Homo sapiens), O60755; inhibition, % at 3 µM; HEK293 GalR3-CNG cAMP membrane potential fluorescence; galR3 body fused to GalR1 C-terminus; hit rate 0.44% among 360,000;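 active = inhibition above the screen-wide average plus 3 SD, cut at about 13% in these data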;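 note: forskolin and galanin both at EC90 stimulate the cells; cAMP rise reported by CNG channel membrane potential dye signal; 0% = forskolin plus galanin with DMSO and 100% = forskolin alone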
Target sequence (O60755 1-299 limits assumed): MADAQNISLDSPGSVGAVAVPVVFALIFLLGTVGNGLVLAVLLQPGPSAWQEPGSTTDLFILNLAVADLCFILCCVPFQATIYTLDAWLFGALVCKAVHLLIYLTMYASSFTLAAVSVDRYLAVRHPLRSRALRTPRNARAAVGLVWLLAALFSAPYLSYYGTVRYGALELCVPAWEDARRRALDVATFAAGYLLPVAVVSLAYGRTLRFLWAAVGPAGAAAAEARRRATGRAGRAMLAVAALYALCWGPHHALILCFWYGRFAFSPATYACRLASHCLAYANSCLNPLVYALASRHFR
OX1R antag-2: OX1R (HCRTR1) antagonists, primary screen, fluorescence, CHO/OX1R cells, Fluo-8 calcium, orexin A. Orexin/Hypocretin receptor type 1 (Homo sapiens), O43613. Fluo-8 calcium fluorescence. inhibition, % at 5 µM. hit rate 0.43% among 330,000;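 active = inhibition above its plate's threshold, mean inhibition of all tested compounds on the plate plus 3 SD, cut at about 37% in these data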;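 note: 0% = orexin A challenge wells and 100% = SB-334867-A antagonist wells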
CHO parental Ca: ATP-evoked calcium signal inhibitors, parental CHO, primary screen, counter-screen for OX1R antagonist project, cell-based, fluorescence, Fluo-8 calcium dye; parental CHO-K1, ATP-induced calcium, Fluo-8 fluorescence; inhibition, % at 5.6 µM; hit rate 0.63% among 330,000; AID 463079, 2010;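 active = inhibition above that plate's mean sample inhibition plus 3 SD, cut at about 26% in these data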;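 note: 0% = ATP-challenged DMSO wells and 100% = DMSO wells without ATP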
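Test system: parental CHO cells; detection: calcium-sensitive Fluo-8 fluorescence; evaluation: percent inhibition of calcium signal; also added: ATP as calcium-mobilizing challenge; repeats: one well per compound; control set: ATP-challenged DMSO wells low, unchallenged DMSO wells high; compound: single nominal dose of 5.6 µM per compound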
GPR7 antag: GPR7 receptor antagonists, primary screen, cell-based, fluorescence, single concentration; GPR7-expressing cells, fluorescence antagonist assay; inhibition, % at 4.4 µM; hit rate 1.1% among 290,000; in the data active = inhibition above about 16%, passing the limit was not always enough;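 note: cells stimulated with the agonist NPW; 0% = agonist with vehicle and 100% = vehicle without agonist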
Target sequence (P48145 whole entry, looked up): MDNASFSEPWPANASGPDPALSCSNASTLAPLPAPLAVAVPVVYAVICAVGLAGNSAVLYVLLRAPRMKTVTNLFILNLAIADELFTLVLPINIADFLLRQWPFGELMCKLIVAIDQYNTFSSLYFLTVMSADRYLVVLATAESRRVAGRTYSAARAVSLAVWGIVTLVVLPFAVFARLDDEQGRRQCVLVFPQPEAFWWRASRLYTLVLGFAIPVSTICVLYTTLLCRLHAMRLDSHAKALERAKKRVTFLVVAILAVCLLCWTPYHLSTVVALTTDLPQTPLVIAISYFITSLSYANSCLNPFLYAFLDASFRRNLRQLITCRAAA
* marks the source's active call; other numbers are inactive results; · = no result shown.

SMILES	OX1R antag-1	GalR3 antag	OX1R antag-2	CHO parental Ca	GPR7 antag
O=S(=O)(c1ccc2ccccc2c1)N1CCN(CCO)CC1	-0.3	-3.5	6.3	-1.8	-6.5
O=C(Nc1cccn(Cc2c(Cl)cccc2Cl)c1=O)c1c(Cl)cccc1Cl	55.7*	-4.9	8.0	3.1	-13.0
O=C(NCc1ccco1)C1CCN(C(=O)c2ccc([N+](=O)[O-])cc2)CC1	53.5*	-1.6	3.6	2.2	-14.8
Cc1c(C(=O)NC2CCC(C)CC2)oc2ccccc12 (stereo not given)	10.8	-3.6	-19.1	-2.8	-15.6
O=C1N=NC2=C1c1c3ccccc3c(O)n1CC2	55.8*	-5.1	-7.8	8.3	-17.3
CCn1c2ccccc2c2cc(NC(C)=O)ccc21	32.1	0.4	-10.5	-9.0	9.0
O=c1c2cc([N+](=O)[O-])ccc2sn1-c1ccccc1	·	-5.8	·	·	·
O=C(CSCc1nc2ccccc2[nH]1)Nc1ccc2ccccc2c1	24.9	5.7	10.7	-15.4	-12.2
Cc1cc(C)n(CCCNC(=O)c2ccc(C)o2)n1	2.2	-1.7	-4.2	-10.9	·
Fc1cccc(-c2cc3nc4c(c(N5CCC6(CC5)OCCO6)n3n2)CCCC4)c1	29.7	-1.9	-29.5	1.0	-7.1
CCOC(=O)C1C(=O)C=C(c2ccc(C)cc2)CC1c1ccccc1 (stereo not given)	28.0	-4.2	-45.2	-16.7	-5.0
Cc1c(C2Nc3ccccc3C2C)[nH]c2ccccc12 (stereo not given)	·	-1.8	·	·	·
O=C(CC1CCCC1)N[C@H](C(=O)N1CCC[C@H]1C(=O)NCc1ccccc1)c1ccccc1	·	-6.8	·	·	·
O=C(OCC(=O)N1CCOCC1)c1cc2ccccc2oc1=O	46.2*	-2.5	-10.8	-1.5	·
O=C1C(=O)N(Cc2ccccc2)C(=O)N1CCN1C(=O)c2ccccc2C1=O	19.4	-4.3	-30.4	-20.7	18.6*
Cc1ccccc1C1CCCN(C(=O)c2cc(COc3c(F)cccc3F)on2)C1 (stereo not given)	10.9	-3.2	-15.6	42.9*	-10.7
COc1ccc(C(CNC(=O)C(=O)NC2CCCCC2)N2CCN(C)CC2)cc1 (stereo not given)	12.2	-2.4	-16.2	-13.3	·
CC(=O)N(C1=C(O)c2ccccc2C(=O)C1=O)C1CCCCC1	35.8*	-7.5	-6.4	-9.6	-5.5
O=C(NN=Cc1ccc(F)cc1)c1ccccc1NS(=O)(=O)c1cccs1	24.8*	-4.8	-6.3	-5.8	·
C=C1C(=O)C=C2CN(C(=O)c3ccccc3)[C@@](Cc3ccc(F)cc3)(C(=O)OC)[C@@H]12	14.2	·	74.8*	32.2	85.4*
COc1ccc(C(=O)NCCS(=O)(=O)N2CCN(C(=O)c3ccco3)CC2)cc1	9.7	-4.7	-0.2	-16.9	·
CCCCC(CC)C(=O)Oc1ccc(O)c(C(C)(C)C)c1 (stereo not given)	17.8	-8.7	-28.6	5.4	30.5*
CCCCCc1cc(O)c2c(C)cc(=O)oc2c1	43.1*	-6.2	1.9	22.7	2.5
Cc1ccsc1/C=C1/SC(=O)N(CC(=O)N2CCOCC2)C1=O	37.0	2.6	-6.6	-15.8	8.5
Cc1cc2ccccn2c1C(=O)c1ccncc1	32.2*	-1.8	0.6	2.7	13.2
SMILES	OX1R antag-1	GalR3 antag	OX1R antag-2	CHO parental Ca	GPR7 antag
O=[N+]([O-])c1ccc(-n2nnnc2-c2ccccc2)cc1	54.1*	-3.9	-1.6	-1.3	3.0
CCc1cc(Cn2nc(-c3ccccc3)cc2C(=O)NCc2cccs2)on1	49.8	-6.3	41.6	49.7*	·
O=C(CCS(=O)(=O)c1cccc2nsnc12)N1CC(=O)N(CCc2ccccc2)C(=O)C1	52.7*	-5.9	-3.9	-23.9	-1.6
O=C(O)c1ccc2c3c(cccc13)C(=O)N(c1ccccc1)C2=O	57.5*	-0.4	-11.1	-4.2	0.8
COc1cc2c(cc1OC)C(c1cccs1)N(C(=O)C(C)C)CC2 (stereo not given)	19.7	-4.2	-15.2	-2.5	18.2*
CCOc1ccccc1NC(=O)C1CCCCN1S(=O)(=O)c1ccccc1 (stereo not given)	53.0*	-1.8	33.0	-24.8	·
O=C(O)c1cccc(NC(=O)c2cccc(S(=O)(=O)Nc3cccc([N+](=O)[O-])c3)c2)c1	7.5	-11.0	-1.2	-2.5	15.4
CN(Cc1ccccc1)C(=O)COC(=O)c1cc2ccccc2oc1=O	28.0*	-2.2	-16.5	-19.5	·
COc1ccc(NS(=O)(=O)c2cccc(N/C(=N\S(=O)(=O)c3ccccc3)c3ccc(F)cc3)c2)cc1	8.3	-1.7	12.9	7.1	20.6*
Cc1ccsc1-c1nc(CSCC(=O)NCc2ccc3c(c2)OCO3)c(C)o1	39.7*	·	-29.9	-12.3	-5.2
CCOC(=O)/C(=C\c1ccccc1)C(=O)c1cc(C(C)=O)c(Nc2ccccc2)s1	3.5	-4.6	-33.5	-9.7	4.0
COc1cc(/C=N/NC(=O)c2cncc(Br)c2)cc([N+](=O)[O-])c1O	27.0	25.0*	-16.2	-6.7	-18.6
COc1cc(OC)cc(C(=O)NCCNc2nc3cc(C)cc(C)c3cc2C#N)c1	53.1*	-5.5	2.9	-24.2	-25.7
COCC(=O)N1CCC(Oc2ccc(C(=O)NCc3cc(C(C)C)no3)cc2)CC1	18.0	-3.6	1.8	-0.2	1.9
COc1ccc2sc3ccccc3c(=O)c2c1	47.1	-2.5	-25.1	1.6	0.8
O=c1nc(/C=C/c2ccc(-c3ccc(F)cc3)o2)cc(C(F)(F)F)[nH]1	13.4	·	53.1*	12.5	-4.6
CC(C)CC(NC(=O)C1CCC(C)CC1)C(=O)NCc1cccnc1 (stereo not given)	9.9	-3.8	-34.0	-7.2	-3.2
C[C@H](CO)N1C[C@H](C)[C@@H](CN(C)C(=O)Nc2ccc(C(F)(F)F)cc2)Oc2c(NC(=O)Nc3ccc(C(F)(F)F)cc3)cccc2C1=O	9.3	-9.5	23.7	41.5*	·
CCCN1CCCCC(NC(=O)c2ccc(C)cc2C)C1=O (stereo not given)	·	-6.2	·	·	·
Cc1ccc(C#CC[N+]2(CC#Cc3ccc(C)cc3)CCCCC2)cc1	13.5	-2.9	-5.0	15.6	19.5*
Cc1ccsc1/C=N/NC(=O)c1nnn(-c2nonc2N)c1CN(C)c1ccccc1	49.9*	-2.3	19.8	-4.4	-13.0
Cc1ccc(-c2nnn(CC(=O)N(c3ccc(F)cc3)C(C(=O)NC3CCCC3)c3ccco3)n2)o1 (stereo not given)	8.7	·	-16.8	-14.4	-3.1
O=S(=O)(c1ccc2nc(Nc3ccccc3)ccc2c1)N1CCCCC1	4.0	1.4	-14.3	-8.5	-16.9
Cc1cccc(NC(=O)C2CCCN(S(=O)(=O)c3cccc4cccnc34)C2)c1 (stereo not given)	53.6*	-0.4	5.5	-16.3	-14.1
COc1ccc(Cn2c(C)cc(O)cc2=O)cc1	·	-7.6	·	·	·

Assay outcomes: PubChem, The Scripps Research Institute Molecular Screening Center
